In ChEMBL document CHEMBL1136729, “Synthesis of 3'- and 5'-nitrooxy pyrimidine nucleoside nitrate esters: "nitric oxide donor" agents for evaluation as anticancer and antiviral agents” (J Med Chem, 2003) one finds CC50, IC50 and NO release data, which are given here for 8 compounds.

≈ marks a conversion by molar mass, not a printed value.

In one assay the test system is 143B. The assay can be described thus: In vitro cell cytotoxicity against 143B-LTK cell lines expressed in HSV-1 TK. The format is functional. To be noted: Homo sapiens. In a few lines:
(§1)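 MTT assay. KBALB, KBALB-STK, 143B and 143B-LTK cells were grown in DMEM with 10% FBS; EMT-6 cells in Waymouth medium with 12.5% FBS. Cells were seeded at 8 × 10² per well and grown 24 h. Compound in DMEM was added for 3 days at 37 °C in 5% CO2, followed by MTT for 4 h, DMSO solubilisation and blank-corrected A540. CC50 is the concentration cutting A540 to 50% of control, mean of n = 6.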
With `O=c1[nH]c(=O)n([C@H]2C[C@H](O)[C@@H](CO)O2)cc1F` [FLOXURIDINE], the midpoint of cytotoxicity, the CC50, lay at 100 µM.
On the same count and under the same terms, in the case of `Nc1ccn([C@H]2C[C@H](O[N+](=O)[O-])[C@@H](CO)O2)c(=O)n1` it was 200 µM; in that of `Cc1cn([C@H]2C[C@H](O[N+](=O)[O-])[C@@H](CO)O2)c(=O)nc1N`, 1000 µM.
The compound `O=c1[nH]c(=O)n([C@H]2C[C@H](O)[C@@H](CO[N+](=O)[O-])O2)cc1I` registered a CC50 of 21 µM.
On the same count and under the same terms, in the case of `O=[N+]([O-])O[C@H]1CO[C@H]2[C@@H]1OC[C@H]2O[N+](=O)[O-]` [ISOSORBIDE DINITRATE] it was 700 µM.

For a further assay, the system named is Human alphaherpesvirus 2. The assay can be described thus: Inhibitory activity against HSV-2. The format is functional, organism-based.
Conditions: not given
Consider `O=c1[nH]c(=O)n([C@H]2C[C@H](O)[C@@H](CO)O2)cc1/C=C/I`, for which the IC50 is 80 µg/mL (≈ 210 µM).

Tested on in the next assay: not listed separately
Kind of assay: Compound was tested for in vitro nitric oxide release in the presence of 18 mM L-cysteine at 16 h. The format is functional.
Conditions: not given
The gist of the method:
(§2)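 Compound (2 mM stock in 0.1 M phosphate buffer pH 7.4) was mixed 1:1 with freshly made 36 mM L-cysteine in the same buffer and incubated at 37 °C for 1 or 16 h without air. The mixture was exposed to air for 10 min, then Griess reagent was added. A540 was read after 10 min. Nitrite was calculated from a 0–60 μM sodium nitrite standard curve, n = 3.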
For `O=c1ccn([C@H]2C[C@H](O)[C@@H](CO[N+](=O)[O-])O2)c(=O)[nH]1`, the NO release stood at 59.9%.
For the compound `Nc1ccn([C@H]2C[C@H](O[N+](=O)[O-])[C@@H](CO)O2)c(=O)n1`, the NO release was found to be 17.1%.
Regarding `Cc1cn([C@H]2C[C@H](O[N+](=O)[O-])[C@@H](CO)O2)c(=O)nc1N`, the NO release came to 50.3%.
With `O=c1[nH]c(=O)n([C@H]2C[C@H](O)[C@@H](CO[N+](=O)[O-])O2)cc1I`, the NO release is 36.4%.
As for `O=[N+]([O-])O[C@H]1CO[C@H]2[C@@H]1OC[C@H]2O[N+](=O)[O-]` [ISOSORBIDE DINITRATE], the NO release was found to be 24%.

A further assay has as its system 143B. The assay can be described thus: In vitro cell cytotoxicity against 143-B cell lines (Human osteosarcoma cell line). In kind it is functional.
Conditions: not given
The gist of the method: as §1
In turn, `O=c1[nH]c(=O)n([C@H]2C[C@H](O)[C@@H](CO)O2)cc1F` [FLOXURIDINE] showed a CC50 of 90 µM.
For the compound `O=c1[nH]c(=O)n([C@H]2C[C@H](O)[C@@H](CO[N+](=O)[O-])O2)cc1I`, the CC50 came to 340 µM.
With `O=[N+]([O-])O[C@H]1CO[C@H]2[C@@H]1OC[C@H]2O[N+](=O)[O-]` [ISOSORBIDE DINITRATE], the CC50 was found to be 600 µM.

A further assay is filed under the species Rattus norvegicus. The assay can be described thus: Compound was tested for in vitro nitric oxide release in the presence of rat serum at 16 h. The format is functional.
Conditions: not given
In a few lines:
(§3)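 Compound (1 × 10⁻² M stock) was mixed 1:9 with filtered rat serum. It was incubated at 37 °C for 1 or 16 h with 0.2 U/mL Aspergillus nitrate reductase, 50 mM HEPES, 5 μM FAD and 0.1 mM NADPH. Leftover NADPH was removed with lactate dehydrogenase plus pyruvate over 10 min. Griess reagent was added and A540 read after 10 min at 25 °C. % NO release came from a nitrite standard curve, n = 3.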
Consider `O=c1ccn([C@H]2C[C@H](O)[C@@H](CO[N+](=O)[O-])O2)c(=O)[nH]1`, for which the NO release was found to be 4.4%.
Consider `Nc1ccn([C@H]2C[C@H](O[N+](=O)[O-])[C@@H](CO)O2)c(=O)n1`, for which the NO release was 20.2%.
Turning to `Cc1cn([C@H]2C[C@H](O)[C@@H](CO[N+](=O)[O-])O2)c(=O)[nH]c1=O`, the NO release was 4.8%.
As for `Cc1cn([C@H]2C[C@H](O[N+](=O)[O-])[C@@H](CO)O2)c(=O)nc1N`, the NO release amounted to 59.5%.
Consider `O=c1[nH]c(=O)n([C@H]2C[C@H](O)[C@@H](CO[N+](=O)[O-])O2)cc1I`, for which the NO release worked out at 4.7%.
For `O=[N+]([O-])O[C@H]1CO[C@H]2[C@@H]1OC[C@H]2O[N+](=O)[O-]` [ISOSORBIDE DINITRATE], the NO release worked out at 2.6%.

For another assay, the species on record is Rattus norvegicus. Kind of assay: Compound was tested for in vitro nitric oxide release in the presence of rat serum at 1 h. The format is functional.
Conditions: not given
In a few lines: as §3
Turning to `O=c1ccn([C@H]2C[C@H](O)[C@@H](CO[N+](=O)[O-])O2)c(=O)[nH]1`, the NO release came out at 2.9%.
Same read-out and setting: in the case of `Nc1ccn([C@H]2C[C@H](O[N+](=O)[O-])[C@@H](CO)O2)c(=O)n1` it was 18.8%; in that of `Cc1cn([C@H]2C[C@H](O)[C@@H](CO[N+](=O)[O-])O2)c(=O)[nH]c1=O`, 3.6%.
Consider `Cc1cn([C@H]2C[C@H](O[N+](=O)[O-])[C@@H](CO)O2)c(=O)nc1N`, for which the NO release worked out at 47.1%.
Still for that read-out and setting: the figure for `O=c1[nH]c(=O)n([C@H]2C[C@H](O)[C@@H](CO[N+](=O)[O-])O2)cc1I` is 3.9%.
Consider `O=[N+]([O-])O[C@H]1CO[C@H]2[C@@H]1OC[C@H]2O[N+](=O)[O-]` [ISOSORBIDE DINITRATE], for which the NO release was found to be 1.9%.

Tested on in the next assay: not listed separately
The assay can be described thus: Compound was tested for in vitro nitric oxide release in the presence of 18 mM L-cysteine at 1 h. The format is functional.
Conditions: not given
In a few lines: as §2
On to `O=c1ccn([C@H]2C[C@H](O)[C@@H](CO[N+](=O)[O-])O2)c(=O)[nH]1`, for which the NO release was found to be 5.4%.
Consider `Nc1ccn([C@H]2C[C@H](O[N+](=O)[O-])[C@@H](CO)O2)c(=O)n1`, for which the NO release turned out to be 1.5%.
In the case of `Cc1cn([C@H]2C[C@H](O)[C@@H](CO[N+](=O)[O-])O2)c(=O)[nH]c1=O`, the NO release came out at 5%.
As for `Cc1cn([C@H]2C[C@H](O[N+](=O)[O-])[C@@H](CO)O2)c(=O)nc1N`, the NO release came out at 3.8%.
Turning to `O=c1[nH]c(=O)n([C@H]2C[C@H](O)[C@@H](CO[N+](=O)[O-])O2)cc1I`, the NO release came to 3.7%.
With `O=[N+]([O-])O[C@H]1CO[C@H]2[C@@H]1OC[C@H]2O[N+](=O)[O-]` [ISOSORBIDE DINITRATE], the NO release was determined as 3.5%.

The test system of the next assay is KBALB-STK. Kind of assay: In vitro cell cytotoxicity against KBALB-STK cell lines expressed in HSV-1 TK. In kind it is functional. To be noted: Mus musculus. The gist of the method: as §1
On to `Cc1cn([C@H]2C[C@H](O)[C@@H](CO[N+](=O)[O-])O2)c(=O)[nH]c1=O`, for which half-maximal cytotoxicity (CC50) was put at 300 µM.
For `O=c1[nH]c(=O)n([C@H]2C[C@H](O)[C@@H](CO[N+](=O)[O-])O2)cc1I`, half-maximal cytotoxicity (CC50) was put at 250 µM.
`O=[N+]([O-])O[C@H]1CO[C@H]2[C@@H]1OC[C@H]2O[N+](=O)[O-]` [ISOSORBIDE DINITRATE] displayed a 50% cytotoxic concentration (CC50) of 650 µM.

The test system of another assay is KBALB cell line. Kind of assay: In vitro cell cytotoxicity against KBALB cell line (transformed fibroblast sarcoma cell line). The format is functional. To be noted: Mus musculus. The gist of the method: as §1
With `O=c1ccn([C@H]2C[C@H](O)[C@@H](CO[N+](=O)[O-])O2)c(=O)[nH]1`, the CC50 was 1000 µM.
In turn, `O=c1[nH]c(=O)n([C@H]2C[C@H](O)[C@@H](CO[N+](=O)[O-])O2)cc1I` displayed a CC50 of 340 µM.
Still for that read-out and setting: the figure for `O=[N+]([O-])O[C@H]1CO[C@H]2[C@@H]1OC[C@H]2O[N+](=O)[O-]` [ISOSORBIDE DINITRATE] is 970 µM.

The subject of the next assay is Human alphaherpesvirus 1. Kind of assay: Inhibitory activity against HSV-1. In kind it is functional, organism-based.
Conditions: not given
Turning to `O=c1[nH]c(=O)n([C@H]2C[C@H](O)[C@@H](CO)O2)cc1/C=C/I`, half-maximal inhibition (IC50) was put at 0.0051 µg/mL (≈ 0.0134 µM).

Tested on in another assay: not listed separately
Kind of assay: Compound was tested for in vitro nitric oxide release in the presence of 18 mM L-cysteine at 16h. The format is functional.
Conditions: not given
In a few lines: as §2
As to `Cc1cn([C@H]2C[C@H](O)[C@@H](CO[N+](=O)[O-])O2)c(=O)[nH]c1=O`, the NO release worked out at 59.8%.

The test system of a further assay is Vaccinia virus. The assay can be described thus: Inhibitory activity against vaccinia virus. To be noted: Orthopoxvirus vaccinia. The format is functional, organism-based.
Compound `O=c1[nH]c(=O)n([C@H]2C[C@H](O)[C@@H](CO)O2)cc1/C=C/I` gave an IC50 of 2.3 µg/mL (≈ 6.05 µM).
